Key:
[1] = test system: PC-3; experiment: Cytotoxicity against human PC3 cells by MTT assay; format: functional, cell-based
In short: (§1)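 Cells in 96-well plates exposed to test compounds for 48 h. MTT (5 mg/mL in PBS) then added and plates held 2 h at 37 °C under 5% CO2. Absorbance read at 570 nm and IC50 values reported.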

[2] = test system: DU-145; experiment: Cytotoxicity against human DU145 cells by MTT assay; format: functional, cell-based; in short: as §1

SMILES: CC(C)=CCC[C@@H](C)[C@H]1CC[C@@]2(C)[C@@H]3CC[C@H]4C(C)(C)[C@@H](O)[C@H](O)[C@H](O)[C@@]45C[C@@]35CC[C@]12C
- IC50 [1]: 10.1 µM
- IC50 [2]: 37.2 µM

SMILES: CC(C)=CCC[C@@H](C)[C@H]1CC[C@@]2(C)[C@@H]3CC[C@H]4C(C)(C)[C@H](O)[C@H](O)[C@H](O)[C@@]45C[C@@]35CC[C@]12C
- IC50 [1]: > 50 µM
- IC50 [2]: > 50 µM

SMILES: CC(=O)O[C@H]1[C@H](O)[C@H](O)[C@]23C[C@]24CC[C@]2(C)[C@@H]([C@H](C)CCC=C(C)C)CC[C@@]2(C)[C@@H]4CC[C@H]3C1(C)C
- IC50 [1]: 15.4 µM
- IC50 [2]: 20.7 µM

SMILES: CC(C)=CCC[C@@H](C)[C@H]1CC[C@@]2(C)[C@@H]3CC[C@H]4C(C)(C)[C@@H](O)C[C@H](O)[C@@]45C[C@@]35CC[C@]12C
- IC50 [1]: > 50 µM
- IC50 [2]: > 50 µM

SMILES: CC(=O)O[C@H]1[C@@H](O)[C@H](O)C(C)(C)[C@@H]2CC[C@@H]3[C@]4(CC[C@]5(C)[C@@H]([C@H](C)CCC=C(C)C)CC[C@@]35C)C[C@]124
- IC50 [1]: 13.4 µM
- IC50 [2]: > 50 µM

SMILES: C[C@H](C/C=C/C(C)(C)O)[C@H]1CC[C@@]2(C)[C@@H]3CC[C@H]4C(C)(C)[C@@H](O)[C@H](O)[C@H](O)[C@@]45C[C@@]35CC[C@]12C
- IC50 [1]: 10.3 µM
- IC50 [2]: 34.7 µM

SMILES: CC(C)=CCC[C@@H](C)[C@H]1CC[C@@]2(C)[C@@H]3CC[C@H]4C(C)(C)[C@@H](OC(=O)CC(C)C)[C@H](O)[C@H](O)[C@@]45C[C@@]35CC[C@]12C
- IC50 [1]: 28.4 µM
- IC50 [2]: > 50 µM
